Compounds with a hit are over-represented: about 3% of the library has one in this group of screens.
SR-BI uptake up: activators of SR-BI mediated HDL lipid uptake | CHO ldlA[mSR-BI] cells, DiI-HDL uptake fluorescence, 3 h; 100 = double the neutral-control signal | activation, % at 12.5 µM | 320,000 tested, 0.096% active;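 active = mean replicate activation of at least 60% and every replicate at or above 60%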;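 also: 0% = median plate neutral-control signal and 100% = twice that signal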
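system = CHO ldlA[mSR-BI] cells, LDL receptor-null, SR-BI overexpressing | medium = Ham's F12 with 0.5% BSA, HEPES 25 mM, pH 7.4 | probe or stimulus = DiI-HDL 10 µg/mL | compound dosing = single-point compound dose | incubation = compound exposure 3 h, 37 °C | technique = DiI fluorescence, bottom read | read-out = cell-associated DiI fluorescence as measure of HDL uptake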
ANO1 activ: mouse TMEM16A channel activation, primary screen. Q8BHY3. AID 623877. B-score at 10 µM. 340,000 tested, 0.3% active. HEK293 TMEM16A/YFP-H148Q/I152L, iodide quench fluorescence; hits give low values;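 active = fluorescence-ratio B-score plate-corrected deviation score at least 3 library SD below zero, with starting fluorescence score within 5 deviations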;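 also: channel opened by trigger with iodide after compound preincubation; score built on the fluorescence ratio of max minus min over baseline; more negative score means more quench and so TMEM16A activation or potentiation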
SR-BI DiI inh: inhibitors of mouse SR-BI mediated HDL lipid uptake | Q61009 | ldlA[mSR-BI] CHO cells, DiI-HDL uptake fluorescence, 3 h | inhibition, % at 12.5 µM | 320,000 tested, 0.96% active;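 active = mean replicate inhibition of at least 70% and a set share of replicates each scoring 70 or more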;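 also: 0% = median of neutral control wells and 100% = median of positive control wells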
Target sequence (Q61009 whole entry, looked up): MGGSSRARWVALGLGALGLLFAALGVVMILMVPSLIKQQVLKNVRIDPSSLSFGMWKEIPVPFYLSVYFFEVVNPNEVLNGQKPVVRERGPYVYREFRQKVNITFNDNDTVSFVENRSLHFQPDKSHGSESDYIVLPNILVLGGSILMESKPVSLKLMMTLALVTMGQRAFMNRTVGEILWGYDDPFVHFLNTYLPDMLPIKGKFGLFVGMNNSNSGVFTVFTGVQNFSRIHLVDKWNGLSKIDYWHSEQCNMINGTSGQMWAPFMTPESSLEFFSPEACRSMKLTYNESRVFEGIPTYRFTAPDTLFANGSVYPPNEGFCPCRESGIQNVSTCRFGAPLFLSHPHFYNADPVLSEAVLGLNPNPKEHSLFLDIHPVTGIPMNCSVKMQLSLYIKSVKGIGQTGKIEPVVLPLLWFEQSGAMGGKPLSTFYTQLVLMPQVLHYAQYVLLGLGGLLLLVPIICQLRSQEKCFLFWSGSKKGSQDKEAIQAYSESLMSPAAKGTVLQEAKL
Kir21 inh: blocks the mouse Kir2.1 inward-rectifier potassium channel. P35561. HEK293-Kir2.1, FluxOR thallium flux fluorescence; hits give low values. B-score at 10 µM. 310,000 tested, 0.85% active. AID 1672;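 active = fluorescence ratio B-score at or below minus 3 SD of library scores, with starting-brightness B-score within 2 SD, cut at about -4.2 in these data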;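 also: channel flux triggered by added potassium and thallium sulfate stimulus; B-score of peak minus minimum fluorescence over baseline after thallium stimulus; more negative B-score means stronger Kir2.1 block with less thallium influx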
ANO1 block: mouse TMEM16A channel inhibition, primary screen; Q8BHY3; HEK293 TMEM16A/YFP iodide influx fluorescence, ionomycin; normalized B-score (activity score, 25-100; higher = stronger inhibition) at 10 µM; 310,000 tested, 1.2% active; AID 588511;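 active = ratio plate-corrected score three or more library SD toward inhibition, starting fluorescence score within five deviations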;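 also: score derived from kinetic fluorescence span divided by baseline fluorescence per well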
FID counter: fluorescent intercalator displacement, NS3 helicase counter-screen; 290,000 tested, 0.17% active; inhibition, % at 7.9 µM; DNA fluorescent intercalator displacement, fluorescence; in the data active = inhibition above about 37%;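 also: 0% = vehicle and 100% = reference compound; higher means more ethidium bromide displaced from hairpin DNA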
An asterisk follows results filed as active; i = inactive; · = no result given.

SMILES	SR-BI uptake up	ANO1 activ	SR-BI DiI inh	Kir21 inh	ANO1 block	FID counter
CC(C)OC(=O)c1ccccc1C(=O)c1ccc(N)c([N+](=O)[O-])c1	-29	i	29	-5.3*	i	1
Cc1nn2c(NCCCn3ccnc3)cc(C(C)C)nc2c1-c1ccccc1	-30	i	30	-5*	i	27
Cc1nn(CCc2nn[nH]n2)c2nc(-c3ccc(Br)cc3)cc(C(F)(F)F)c12	1	i	-1	1.1	100*	-34
O=c1cc(-c2c(F)c(F)c(F)c(F)c2F)oc2c(F)c(F)c(F)c(F)c12	·	·	·	-1.5	25*	4
Cc1ccc(NC(=O)CN(C)C(=O)CSc2nc3ccccc3c(=O)n2Cc2ccco2)cc1	-1	i	1	0.86	100*	-20
COc1ccc(OC)c(NC(=O)c2cc(-c3cc(C)cc(C)c3O)n[nH]2)c1	-77	i	77*	-0.25	i	-12
COc1ccc(-c2ccc3c(c2)S(=O)(=O)c2cccc(C(=O)NCc4cccc(OC(F)(F)F)c4)c2C3=O)cc1OC	-56	-4.6*	56	·	·	·
COc1ccc(CNC[C@@H](CCCCN(C)Cc2ccc(OC)cc2)N2C[C@H](c3ccccc3)N(CCc3ccc(Cl)c(Cl)c3)C(=O)C2=O)cc1	21	i	-21	-3.6	i	37*
C/C(=N\NC(=O)c1nnn(-c2nonc2N)c1-c1ccccc1)c1ccccc1O	-86	i	86*	0	i	-7
CN(C)Cc1cc(C(C)(C)C)cc(C(C)(C)C)c1O	14	i	-14	-1.8	i	2
O=C(Nc1ccc(Cl)c(Cl)c1)Nc1ccccc1NS(=O)(=O)c1cccs1	-14	i	14	-0.13	100*	-3
COc1ccc(NC(=O)c2ccco2)c2ccccc12	30	i	-30	1.7	i	-4
COc1ccc(-c2csc(C3=C(O)CN(Cc4ccc(Cl)cc4)C3=N)n2)cc1OC	-87	i	87*	1.4	i	-11
CC1=NN(c2ccccc2)C(=O)/C1=C/c1cc(C)n(C2CC2)c1C	-72	i	72*	0.53	i	-1
Nc1ccc2c(c1)C(=O)c1ccccc1C2=O	35	i	-35	·	i	·
Cn1cc(S(=O)(=O)N2CCN(c3ccccc3F)CC2)c(=O)n(C)c1=O	3	i	-3	-0.56	i	0
Cn1c(N/N=C/c2c[nH]c3ccccc23)nc2ccccc21	-32	i	32	-5.2*	i	6
CC(Sc1nc2ccccc2s1)C(=O)N(C)Cc1ccccc1 (configuration not stated)	·	i	·	-4.2*	i	-32
CN(C(=O)c1ccc(NC(=O)C2CCN(C(=O)OC(C)(C)C)CC2)cc1)C1CCC1	-44	i	44	·	·	·
COc1ccccc1CCNC(=O)C(=O)NCC1OCCN1S(=O)(=O)c1ccc(OC)c(OC)c1 (configuration not stated)	-52	i	52	0.76	100*	-35
CC(OC(=O)/C(C#N)=C/c1ccc(N(C)C)cc1)C(=O)N(C)Cc1ccccc1 (configuration not stated)	-16	-10*	16	2.6	i	-43
CCOCCOC(=O)C1=C(C)NC(=O)NC1c1cc2c(cc1Br)OCO2 (configuration not stated)	19	i	-19	-0.27	i	-17
NC(=O)c1cc2cc(Br)ccc2oc1=NCc1ccccc1	-1	-8.5*	1	-0.07	i	-3
Cc1cc(C)nc(SCc2nnc(SCC(=O)Nc3ccc(Cl)c(C(F)(F)F)c3)o2)n1	-19	i	19	0.91	100*	-16
O=C(/C=C/c1ccco1)Nc1cccc(C(=O)Nc2ccccc2C(=O)O)c1	18	i	-18	1.3	i	-12
SMILES	SR-BI uptake up	ANO1 activ	SR-BI DiI inh	Kir21 inh	ANO1 block	FID counter
COc1cccc(C2CC(c3ccccc3Cl)n3ncnc3N2)c1 (configuration not stated)	25	i	-25	-1.6	i	-14
Cc1cc(NC(=O)c2cncc(Br)c2)ccc1NC(=O)c1cc2ccccc2o1	-97	i	97*	-0.59	i	-15
CC(C)c1ccc(OCC(O)CNC(C)c2ccccc2)cc1 (configuration not stated)	-56	i	56	-6*	i	23
Cn1cc(C(=O)c2ccc(Cl)cc2Cl)cc1C(=O)N/N=C(\N)COc1ccc(Cl)cc1	·	i	·	-0.67	i	-17
CCCc1cc(=O)[nH]c(SCC(=O)c2cc(C)n(-c3c(C)n(C)n(-c4ccccc4)c3=O)c2C)n1	5	i	-5	-0.56	i	-36
C=C(C)COc1cc2oc(=O)c(CC(=O)N3C[C@H]4C[C@@H](C3)c3cccc(=O)n3C4)c(C)c2cc1Cl	14	i	-14	-0.87	i	-41
O=C(c1ccc2ccccc2c1)C1CCCN(C(=O)c2cnccn2)C1 (configuration not stated)	·	-4.6*	·	0.11	i	-26
CC(=O)c1cc(Cl)ccc1OCC(=O)Nc1cccc(S(=O)(=O)N2CCCC2)c1	-17	i	17	·	·	·
CC1CCCC(C)N1C(=C(Cl)Cl)C(=C1SCCS1)[N+](=O)[O-] (configuration not stated)	-15	-15*	15	-2.2	i	2
COc1ccc(NC(=S)NCCSc2ccc(Cl)cc2)c(OC)c1	-23	i	23	-0.93	i	-13
Cc1cccc(C(=O)Nc2cc(NC(=O)c3cccs3)ccc2C)c1	-74	i	74*	-0.59	i	-12
CCCCCn1c(N)c(-c2nc3ccccc3s2)c2c([N+](=O)[O-])nn(C)c(=O)c21	-84	i	84*	-0.01	i	5
O=C(Cc1ccc(NC(=O)C2CCCN(C(=O)C3CCCCC3)C2)cc1)Nc1ccc(C(=O)N2CCOCC2)cc1 (configuration not stated)	5	·	-5	·	·	·
N#C/C(=C\c1ccc[nH]1)Sc1nc2ccccc2s1	21	i	-21	-0.1	i	-1
Cc1ccccc1-n1ccnc1SCC(=O)NC1CCCC1	-11	i	11	-1.7	i	-23
COc1ccc(OC)c(C2C(C(=O)c3ccc(C)o3)=C(O)C(=O)N2CCN2CCOCC2)c1 (configuration not stated)	-2	i	2	0.14	i	-42
COc1ccc(NC(=O)CCOc2ccccc2F)cc1S(=O)(=O)N1CCCCC1	-44	i	44	·	·	·
CC(C)C(NC(=O)c1c(F)cccc1F)C(=O)N1CCN(S(=O)(=O)c2ccc(F)cc2)CC1 (configuration not stated)	10	i	-10	·	·	·

From PubChem
